Rows were chosen to be rich in hits. Some 2.3% of all compounds tested hit in one or more screens of this group.
HCV core dimer = HCV core protein dimerization inhibition. TR-FRET GST/Flag-core106 dimerization, 1536-well. inhibition, % at 5 µM. hit rate 0.33% among 300,000;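 active = inhibition above the mean of all tested compounds plus 3 SD, set per screening campaign, cut at about 45% in these data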
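Assay system – GST-tagged and Flag-tagged HCV core protein residues 1-106 · Quantity – core106 proteins, GST 13.5 nM and Flag 17 nM · Benchmarks – unlabelled core106 and no-GST-core106 wells · Read-out basis – percent inhibition of core106 dimerization signal · Detection – time-resolved FRET, ex 340 nm, em 617 and 671 nm · Schedule – 4 h at 22.5 °C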
HCV NS3 hel inh = inhibitors of Hepatitis C virus NS3 helicase; NS3 helicase DNA unwinding, Cy5 molecular beacon fluorescence; inhibition, % at 10.9 µM; hit rate 0.56% among 290,000; AID 1800;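 active = inhibition above the mean of all tested compounds plus 3 SD, set per campaign, cut at about 35% in these data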;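 also: 0% = DMSO wells and 100% = thioflavine S control wells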
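System: NS3 helicase fragment of HCV / Schedule: 1 h at 25 °C / Control set: DMSO alone as 0% and 110 µM thioflavine S as 100% / Reagent: Cy5/quencher beacon DNA duplex and ATP to start / Technique: Cy5 fluorescence / Replication: singlicate / Evaluation: % inhibition of end-to-start signal ratio versus controls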
ZTA DNA inh = ZTA (EBV) inhibition in EBNA-1 counter-screen; ZTA-DNA binding, fluorescence polarization; inhibition, % at 11 µM; hit rate 0.15% among 320,000; in the data active = inhibition above about 33%
Target sequence (P03206 whole entry, looked up): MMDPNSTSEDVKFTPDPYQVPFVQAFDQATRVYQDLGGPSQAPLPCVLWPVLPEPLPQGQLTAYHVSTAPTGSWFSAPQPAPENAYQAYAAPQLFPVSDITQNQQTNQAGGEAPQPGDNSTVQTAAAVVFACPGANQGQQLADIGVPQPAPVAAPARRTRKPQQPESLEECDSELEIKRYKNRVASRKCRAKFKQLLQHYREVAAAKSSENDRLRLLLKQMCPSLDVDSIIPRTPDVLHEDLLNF
EBV gp42 block = EBV gp42 inhibition; hit rate 0.42% among 220,000; AID 1085; Q1HVG2; inhibition, % (tested at 21.74 µM); Fluorescence polarization binding assay, mP read-out; in the data active = inhibition above about 50%
Target sequence (Q1HVG2 whole entry, looked up): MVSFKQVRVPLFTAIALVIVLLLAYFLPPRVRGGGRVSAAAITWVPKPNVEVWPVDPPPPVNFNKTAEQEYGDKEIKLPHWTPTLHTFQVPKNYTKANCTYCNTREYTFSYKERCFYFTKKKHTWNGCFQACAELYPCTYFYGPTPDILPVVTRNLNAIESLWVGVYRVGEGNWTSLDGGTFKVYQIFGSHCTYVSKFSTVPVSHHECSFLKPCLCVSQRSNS
EBNA-1 inhibitor = blocks EBNA-1 binding to DNA; EBNA-1 DNA binding, fluorescence polarization; inhibition, % at 14.8 µM; hit rate 0.34% among 300,000; AID 1950; in the data active = inhibition above about 28%
GPR7 antagonist = antagonists of human GPR7 (neuropeptides B/W receptor 1). P48145. GPR7-expressing cells, fluorescence antagonist assay. inhibition, % at 4.4 µM. hit rate 1.1% among 290,000. AID 1861; in the data active = inhibition above about 16%, passing the limit was not always enough;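 also: cells stimulated with the agonist NPW; 0% = agonist with vehicle and 100% = vehicle without agonist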
Active calls of the source: *; x = no result given; + = active, no number.

SMILES | HCV core dimer | HCV NS3 hel inh | ZTA DNA inh | EBV gp42 block | EBNA-1 inhibitor | GPR7 antagonist
CC(=O)N1CCCc2ccc(NS(=O)(=O)c3ccccc3)cc21 | -0.5 | x | -13.8 | x | -6.5 | x
O=C(Nc1ccc(F)cc1)c1cccnc1Oc1ccccc1 | 4.8 | -5.8 | -7.3 | x | 1.1 | -4.7
O=C(c1ccc(F)cc1F)N1CCN(c2ccccn2)CC1 | -4.6 | 3.2 | -12.1 | x | -4.2 | 0.8
CN(CC(=O)Nc1cccc(F)c1)C(=O)CNS(=O)(=O)c1ccc(N(C)C)c([N+](=O)[O-])c1 | -3.5 | x | -3.4 | x | -7.1 | x
CC1CCN(C(=O)COC(=O)c2cc(Cl)cc(Cl)c2N)CC1 | 7.0 | 11.9 | -15.9 | -16.1 | 2.5 | -1.7
COc1ccc(-n2c(-c3cccc(OC)c3)nc(=S)c3c2CCCC3)cc1 | 66.5* | 0.8 | 6.4 | -17.1 | 9.5 | 19.8
S=c1nc[nH]c2c1sc1nc(N3CCOCC3)c3c(c12)CCCC3 | 61.1* | 15.1 | 3.7 | 11.3 | 6.6 | 1.7
O=C(O)C1=C[C@H](c2ccc(C(F)(F)F)cc2)C[C@H](OCCCCO)O1 | 7.8 | x | 0.6 | x | -11.8 | x
CCOC(=O)c1c(-c2ccco2)csc1NC(=O)COC(=O)c1cnc(C)cn1 | 52.1* | x | -19.5 | x | -1.4 | x
COc1ccc(N2CCN(S(=O)(=O)c3ccc(-c4cc(C)no4)s3)CC2)cc1 | 8.0 | 6.4 | 1.1 | x | -14.9 | 17.7
O=C(/C=C/c1ccco1)Nc1cccc(NC(=O)/C=C/c2ccco2)n1 | 49.1* | 26.2 | -7.2 | -9.5 | -8.7 | -7.7
CC(CNC(=O)CCC(=O)N1CCOc2ccc(Cl)cc21)c1ccccc1 (centres undefined) | -3.0 | 2.1 | 8.3 | x | 4.4 | 0.9
CC(C)N1CC=C2C(C#N)=C(N)C(C#N)(C#N)C(c3ccccc3)C2C1 (centres undefined) | -5.4 | -0.5 | -10.6 | 72.1* | -4.8 | -3.2
C=CCc1c(Cl)nc(C)nc1NCc1ccccc1 | -2.1 | 3.5 | 6.1 | x | 2.1 | 1.2
COc1cc(C(=O)OCC(=O)Nc2nnc(-c3ccccc3)o2)cc(OC)c1OC | 2.1 | x | -8.5 | x | -11.2 | x
C#CCOCCOCCOCCNc1nc(N2CCN(C(=O)CCCCCCCCCCNC(=O)[C@H]([C@@H](C)CC)n3cc(CCCCCN)nn3)CC2)nc(N2CCN(C(=O)CCCCCCCCCCNC(=O)[C@H](CCCCN)n3cc(CCCC(=O)O)nn3)CC2)n1 | -17.1 | x | 29.3 | x | 2.7 | x
COC(=O)c1cc(COc2ccc3c(c2)oc(=O)c2ccccc23)c(C)o1 | 51.3* | 1.8 | 2.2 | -9.9 | -2.6 | -10.0
CC(=O)CC1=NC(C)(C)Cc2ccccc21 | -2.5 | 0.9 | 9.9 | 3.4 | 16.6 | -8.2
CN(C)c1ccc(/C=C/C(=O)c2cc(Cl)ccc2O)cc1 | 7.3 | 1.1 | 4.2 | 65.4* | -2.5 | -5.4
Cc1ccc(C(=O)N/C(=C\c2ccc(-c3ccc(Cl)cc3)o2)C(=O)NCCCN(C)C)cc1 | -16.8 | -16.4 | -3.2 | -6.6 | -2.0 | 27.3*
Cc1cccc(NC(=S)N2CCN(S(=O)(=O)c3ccc(F)cc3)CC2)c1 | -4.7 | -0.8 | 2.4 | x | 2.8 | 0.0
COc1cc(C(=O)NNC(=O)CSc2nnc3ccccn23)cc(OC)c1OC | x | x | -19.2 | x | x | x
O=C(Nc1ccc2c(c1)CN(Cc1ccc(CO)o1)CC2)c1ccc(C(F)(F)F)cc1 | 57.5* | 30.0 | -17.1 | x | -6.6 | 6.6
CN(c1ccc(OCC(=O)Nc2nc(-c3ccccc3)cs2)cc1)S(=O)(=O)c1ccc(F)cc1 | 30.4 | -10.4 | -1.2 | -25.6 | -18.8 | 20.9*
Cn1c(N)c(C(=O)COC(=O)c2cc(-c3ccco3)nc3ccccc23)c(=O)n(Cc2ccccc2)c1=O | 47.1* | 12.0 | -0.2 | -17.7 | 14.2 | -10.8
SMILES | HCV core dimer | HCV NS3 hel inh | ZTA DNA inh | EBV gp42 block | EBNA-1 inhibitor | GPR7 antagonist
CCN1CC=C2C(C#N)=C(N)C(C#N)(C#N)C(c3cc(Cl)ccc3Cl)C2C1 (centres undefined) | 19.6 | 31.8 | 19.0 | 72.5* | -7.2 | -6.9
OC(c1ccccc1)(c1ccccc1)c1ccn[nH]1 | 0.1 | x | -5.0 | x | 0.8 | x
CC(C)N1CC=C2C(C#N)=C(N)C(C#N)(C#N)[C@H](c3ccoc3)[C@H]2C1 | -24.8 | -0.5 | -22.9 | 129.7* | 5.3 | -14.5
COc1ccc(S(=O)(=O)n2nc(-c3ccc(Cl)cc3)cc2N)cc1OC | -2.4 | -12.5 | -1.6 | 4.7 | 4.4 | 18.2*
COc1ccc(OC)c(NC(=O)COC(=O)c2cc3c(s2)CCC3)c1 | 77.4* | 21.4 | -1.2 | 15.5 | -4.1 | 3.6
COc1ccc(/C=C/C(=O)c2cc(F)ccc2OC(=O)c2ccccc2OC)cc1OC | x | -15.2 | x | 4.0 | x | 16.5*
COC(=O)CNC(=O)CN1C(=O)N(c2ccccc2)C(N(O)C(=O)Nc2ccccc2)C1(C)C (centres undefined) | -2.2 | 0.6 | -18.9 | -6.3 | 2.1 | 2.2
CCOC(=O)C1CCN(C(=O)c2cc3c(=O)n4ccccc4nc3n2C)CC1 | 4.0 | -4.7 | 1.3 | -8.4 | 0.7 | -6.9
Cc1c(C=O)c(=O)n(-c2ccccc2)n1C | -2.3 | -33.9 | + | -14.4 | + | -10.1
O=S(=O)(Nc1ncnc2sc3c(c12)CCC3)c1ccc(Cl)s1 | 46.6* | 22.9 | 16.6 | -11.8 | 8.5 | 10.4
O=C(Nc1ccccc1N1CCOCC1)c1cc(-c2ccco2)nc2ccccc12 | 55.9* | 9.1 | -19.0 | 14.7 | -7.9 | -18.3
CC(=O)Nc1cccc(NC(=O)CSc2ccc(-c3ccccn3)nn2)c1 | 1.8 | 6.2 | 0.7 | -7.7 | -6.1 | -13.9
Cc1ccc[n+](-c2nc([O-])sc2C=O)c1 | -6.2 | -8.9 | -21.7 | 142.1* | -0.6 | -14.0
Cc1cc(=O)[nH]c2ccc(S(=O)(=O)N3CCOCC3)cc12 | -21.4 | 20.1 | -21.2 | x | 5.8 | -11.2
COc1cc(C)c(CN2CCC(n3nccc3NC(=O)C3CC3)CC2)cc1C | 10.6 | 1.0 | 18.9 | x | 0.2 | -6.4
CCCCCCCn1c2c(c(=N)c3c1CCC3)CCCC2 | x | -33.1 | x | -6.7 | x | 62.2*
CCN1/C(=C2\SC(=S)N(Cc3ccccc3)C2=O)Sc2ccccc21 | -5.9 | -10.5 | 2.5 | 52.9* | 0.2 | -7.4
CC(C)c1ccc(NC(=O)Nc2cc3sccc3n2C)cc1 | 46.7* | 22.6 | -14.8 | 0.8 | -6.1 | -7.8
CC1(C)CC(=O)C(N=Nc2cc(S(=O)(=O)N3CCOCC3)ccc2Cl)=C(O)C1 | -1.4 | 10.0 | -7.9 | 3.3 | 10.5 | -18.9
Cc1ccc(NC(=O)C(C)OC(=O)CCNS(=O)(=O)c2ccc(C)cc2)cc1 (centres undefined) | -3.6 | -7.0 | 4.9 | -17.2 | -17.5 | 4.5
CNC(=O)Nc1cccc(C(F)(F)F)c1 | 0.3 | 2.6 | -3.1 | -17.5 | -1.8 | -19.0
COc1ccccc1OCCn1c(=O)sc2ccccc21 | 3.9 | -7.3 | -1.0 | -19.2 | -6.5 | 2.8
